According to ChEMBL document CHEMBL4513216, “Probing the Open Global Health Chemical Diversity Library for Multistage-Active Starting Points for Next-Generation Antimalarials” (ACS Infect Dis, 2020):

Experiment: Toxicity liver stage against HepG2, at 10uM
Type: cell-based
Parameters: test concentration 10 uM, cell line HepG2-A16-CD81EGFP
Conditions: human, HepG2-A16-CD81EGFP cells; read-out: INHIBITION
Outline: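 Uninfected HepG2-A16-CD81EGFP cells, 3 × 10^3 per well, 1536-well, plated on prespotted compound at 10 μM final, parasite-free screening media added to match infected plates; puromycin 10 μM positive, DMSO 0.5% negative; run in parallel with 48 h PbLuc assay at 37 °C, 5% CO2; viability by CellTiter-Glo luminescence, normalized to controls.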

Point of comparison: `Cn1cc(CNCCC(=O)NCc2ccccc2)c(-c2cccnc2)n1`, cytotoxicity at 10 µM -2.19%. Against it:
- c1cc(-c2noc([C@@H]3CCCN3C3CCC3)n2)cc(N2CCCC2)n1 — higher, 5.94%
- CCN(CC)CCCNCC1CCOC(C)(C)C1 (stereo unspecified) — lower, -6.01%
- COc1ccc(C2OC(COc3ccc(C)cc3)=NN2C(C)=O)cc1 (stereo unspecified) — lower, -6.19%
- Nc1nnc(SCC(=O)c2cc3c(cc2Cl)NC(=O)C3)s1 — higher, -0.139%
- CS(=O)(=O)N1CCN(C(=O)c2cc(-c3ccc(Br)s3)n[nH]2)CC1 — lower, -7.62%
- Cc1cc(C)n(CCN2CCN(C(=O)c3ccc(Br)o3)CC2)n1 — lower, -8.46%
- Cc1c(Cl)cccc1S(=O)(=O)N1CCC2(CC1)OCCS2 — higher, 4.19%
- Cc1cccc(CC(=O)Nc2cnn(C3CCOC3)c2)c1 (stereo unspecified) — higher, -0.813%
- Cc1ccccc1NC(=O)N1CC[C@@H]2CN(CC(C)C)S(=O)(=O)[C@@H]2CC1 — higher, -0.567%
- COCCn1cnc(-c2cc(C(=O)NC(C)C)c3ccccn23)c1 — higher, -1.03%
- Cc1ccc(C(=O)N2C[C@@H]3CN(c4ncccn4)C[C@@H]3C2)cc1 — higher, 9.34%
- CN(C)CC(=O)N1CCC2(CC1)COCCN(c1ncccn1)C2 — higher, 5.38%
- O=C(CC1CC1)N1Cc2nccn2CC(Cn2ncccc2=O)C1 (stereo unspecified) — higher, 7.04%
- Cn1cc(CN2CCC3(CC2)CN(C(=O)c2cnccn2)CCO3)cn1 — lower, -5.49%
- O=C(C1CCOC1)N1CCc2ncnc(C3CC3)c2CC1 (stereo unspecified) — lower, -2.62%
- Cn1cc(I)c(C(=O)NC2CCCC2)n1 — higher, 5.53%
- COc1ncnc2c1CCN(c1cc(C(F)(F)F)ncn1)CC2 — higher, -1.42%
- O=C(C1=CCCC1)N1CCO[C@H]2[C@@H](OCC3CC3)CC[C@@H]21 — lower, -5.66%
- Cc1nn(C)cc1CN(C)C(=O)c1cccnc1 — higher, 0.992%
- CN(C)C(=O)c1nnc2ccc(N3CCOCC3)cc2n1 — higher, 6.47%
- CCOC(=O)C1CCN(C(=O)c2cc(OCC)c3ccoc3c2)CC1 — higher, 34.4%
- O=C(c1ccc(-c2ccc(O)nc2)s1)N1CCCCCC1 — higher, 4.51%
- Cc1cc(-c2ccc(=O)n(CCNC(=O)C3CCCCC3)n2)c(C)o1 — lower, -3.73%
- COc1cc(CN2CC[C@H](NC(C)=O)[C@@H](O)CC2)ccc1F — lower, -9.19%
- Cc1csc(Nc2nccnc2C2CCCN2CC(N)=O)n1 (stereo unspecified) — lower, -20.8%
- O=C(O)c1ccccc1-c1ccc(CN2CC(O)C2)cc1 — higher, -0.363%
- CCc1ccsc1CNC(=O)CNC(=O)C(C)(C)C — lower, -4.08%
- CC(NC1(CNS(=O)(=O)N(C)C)CCCC1)c1ccccc1 (stereo unspecified) — lower, -5.01%
- COc1cccc(COC(C)C(=O)NC2CCN(CC(N)=O)CC2)c1 (stereo unspecified) — higher, 0.234%
- O=C(CCC(=O)Nc1ccccc1)NCC(=O)c1ccc(F)cc1F — higher, -0.493%
- N#CC1COCCN1C(=O)c1ccc2[nH]cnc2c1 (stereo unspecified) — lower, -2.87%
- CS(=O)(=O)N1CCC(CNc2cc(Cl)ccc2C#N)CC1 — higher, 14.9%
- NC(=O)CN(Cc1ncc(-c2ccc(F)cc2)o1)C1CCCC1 — lower, -6.19%
- CCN(CC)CCn1cc(NC2CCN(C(C)(C)C)CC2)cn1 — lower, -6.53%
- COc1ccc(CNCC2CN(C3CC3)CCO2)cc1OC (stereo unspecified) — lower, -17%
- CCc1nc(CCNC(=O)NC2CCC(=O)N(C)C2)sc1C (stereo unspecified) — higher, 2.78%
- CCCN1Cc2ccccc2CC1C(=O)NC (stereo unspecified) — lower, -5.74%
- CCC(C)(CNC(=O)c1ccon1)NC(=O)c1ccon1 (stereo unspecified) — higher, -0.903%
- CCOC(=O)c1c(NC(=O)CN2CCN(C(C)=O)CC2)sc(C)c1C — higher, 1.15%
- CCCc1noc(CCC(=O)N2CCCC2Cn2cc(C)cn2)n1 (stereo unspecified) — higher, -1.11%
- Fc1ccc(CNCCn2cccn2)c(F)c1 — higher, 8.59%
- NC(=O)CC1CCCCN1C(=O)c1ccc2cc[nH]c2c1 (stereo unspecified) — lower, -4.02%
- COc1ccc2c(c1)CCCN(C(C)C(=O)N1CCCC1)C2 (stereo unspecified) — higher, 10.9%
- CC(CCSc1ccccc1)N1CCN(C(=O)c2ccccc2O)CC1 (stereo unspecified) — higher, 8.97%
- COc1ccccc1C(C)(C)NCc1ccc(C)o1 — higher, -0.121%
- CCc1nc(C2CCCN2C(=O)c2ccc(=O)n(CC)n2)no1 (stereo unspecified) — higher, 2.72%
- Cn1cc(C2CCCN2C(=O)CCn2c(=O)oc3ccccc32)cn1 (stereo unspecified) — higher, 4.91%
- Cc1cnn(CCNC(C)C(=O)NCCc2cccs2)c1 (stereo unspecified) — lower, -9.38%
- CCN1CCOC(CNCc2c(Cl)nc3ccccn23)C1 (stereo unspecified) — higher, 0.174%
- CN(C)C(=O)CN(C)C(=O)c1csc(Br)c1 — higher, 12.3%
- COCCNC(=O)N1CCCC(COc2ccccc2)C1 (stereo unspecified) — higher, 0.186%
- COc1cccc(COCC(O)CN(C)c2ccc(C)cc2C)c1 (stereo unspecified) — higher, 9.66%
- Cc1nc(NC(=O)NCCCN2CCC(C(N)=O)CC2)sc1C — higher, 0.902%
- Cc1noc(C)c1CNS(=O)(=O)N(C)Cc1ccccc1Br — higher, 17.8%
- O=C1OCCN1CCOc1nc(-c2ccccc2Cl)no1 — lower, -11.3%
- NC(=O)CSCC(=O)N1CCc2cc(Cl)cc(Cl)c2C1 — higher, 27.9%
- CCCc1n[nH]c(C2CN(CCn3cccn3)CCO2)n1 (stereo unspecified) — lower, -11.3%
- CC(Oc1ccccc1C(F)(F)F)C(=O)NS(=O)(=O)C(C)C (stereo unspecified) — lower, -7.19%
- Cc1ccc(CNC(=O)C2=NOC3(CCCNC3)C2)cc1 (stereo unspecified) — higher, 1.33%
- CCCN(Cc1nc(-c2ccoc2)oc1C)CC1CCCO1 (stereo unspecified) — higher, 2.4%
- CCc1cc(NCCCN(C)C2CCCC2)ncn1 — higher, 1.75%
- CCOCCn1c(=O)[nH]c2cc(C(=O)N(C)Cc3nc(C)c[nH]3)ccc21 — higher, 6.09%
- CCCOCC1CCN(C(=O)Cn2ncc(N3CCCC3)cc2=O)C1 (stereo unspecified) — higher, 3.41%
- O=C(C1CCC1)N1CCN(Cc2ccc(F)cc2)[C@H]2CS(=O)(=O)C[C@H]21 — higher, 1.65%
- N[C@H]1c2ccccc2C[C@@H]1NC(=O)C1CCN(Cc2ccco2)CC1 — lower, -8.57%
- O=C(N[C@@H]1CCN(C(=O)C2CCOCC2)C[C@H]1O)c1ccccn1 — lower, -2.88%
- O=C1OCCN1Cc1cccc(F)c1C(F)(F)F — higher, 2.61%
- Cc1nc2c(c(N[C@@H](CO)C(N)=O)n1)Cc1ccccc1OC2 — higher, 2.8%
- C[C@@H]1CN(c2cc(N3CCC(O)CC3)ncn2)C[C@@]1(O)C1CC1 — higher, -1.79%
- CN(C)CCN(C)c1nc(CCc2ccccc2)nc2c1cnn2C — higher, 0.562%
- Cc1ccccc1-c1ncc(CNCc2csc(C(C)C)n2)s1 — higher, 0.264%
- Cc1cc(F)ccc1-c1cc(NCCO)nc2[nH]ccc12 — higher, 21.7%
- O=C(CCO)N[C@H]1CN(CC2CCC2)C[C@@H]1c1ccccc1 — higher, -0.447%
- O=C(CCC1CCN(C(=O)c2cc[nH]c2)CC1)NCc1cccc(Cl)c1 — higher, -2.11%
- C[C@@H]1CN(c2nc3c(cc2C(N)=O)CCC3)C[C@]1(C)O — higher, -0.112%
- Cc1cc(NCCc2nnc(N)s2)nc(-c2ccccc2)n1 — higher, 6.9%
- CCCn1c(C)c(CC(=O)NCC(N)=O)c2c1CC(C)(C)CC2=O — higher, 2.03%
- Cc1ccc(-n2c(COCC(=O)O)nc3c(C)cccc32)nc1 — higher, 2.43%
- Cc1cccc(C(C(=O)NC(C)(C)CN2CCCC2)N(C)C)c1 (stereo unspecified) — lower, -3.73%
- COc1ccccc1CNC(=O)CN(C)C(C)c1ccon1 (stereo unspecified) — lower, -4.29%
- CS(=O)(=O)CCC(=O)Nc1cc(F)ccc1OCC1CCCO1 (stereo unspecified) — higher, 3.41%
- Cc1cnn(CC2CN(Cc3nnc(-c4ccccc4)o3)CCO2)c1 (stereo unspecified) — lower, -6.61%
- O=C(CCOc1ccccc1)N1CCCC(n2cncn2)C1 (stereo unspecified) — lower, -2.95%
- CCNc1cc2c(nn1)CCN(C(=O)c1ccc3c(c1)OCO3)C2 — lower, -13.5%
- CCc1ccc(C(=O)N2CCN(CCO)CC2)o1 — lower, -5.22%
- CCc1nc2n(n1)CC(NCC(=O)Nc1cc(C(C)(C)C)no1)CC2 (stereo unspecified) — lower, -9.26%
- Cc1ccccc1CN(C)C(=O)CN1CCOC(Cn2cncn2)C1 (stereo unspecified) — higher, -1.07%
- CC(Cn1cccn1)NC(=O)CCC(=O)c1cccs1 (stereo unspecified) — lower, -2.39%
- N#Cc1ccc(S(=O)(=O)N2CSCC2C(=O)NCC(F)(F)F)cc1 (stereo unspecified) — lower, -7.6%
- CCc1ccc(C(=O)NCc2cccc(S(=O)(=O)NC)c2)o1 — lower, -2.31%
- O=C(NCCn1ccnc1)NCC(c1ccco1)N1CCCC1 (stereo unspecified) — higher, 2.01%
- CCc1nc(CC(=O)N2CCn3c(nnc3C(F)(F)F)C2)cs1 — lower, -9.29%
- O=C(NCc1cccc2cccnc12)N1CCC(n2cncn2)CC1 — higher, 0.722%
- O=C(c1cnc(-c2ccco2)s1)N1CCCC1Cn1cccn1 (stereo unspecified) — higher, -1.08%
- Cc1csc(C2CCCCN2C(=O)CN(C)Cc2ccccc2)n1 (stereo unspecified) — higher, 2.62%
- CCOC(=O)N1CCCC2(CCCNC2)C1 (stereo unspecified) — higher, 2.11%
- CN1CC(=O)N(c2cccnc2)CC12CCN(C(=O)c1cccnc1)C2 (stereo unspecified) — higher, 2.25%
- CS(=O)(=O)N1CCOC2(CCCN(c3cnccn3)C2)C1 (stereo unspecified) — lower, -3.23%
- C[C@@H]1CN(Cc2cccc(F)c2)C[C@]12CCN(Cc1cccnc1)C2=O — lower, -2.6%
- CN1CCN(C[C@@H]2OC[C@H]3CN(Cc4ccsc4)CC[C@H]32)CC1 — lower, -11%
- COCCN1CCC2(CC1)CC(NC(=O)COC)c1ccccc1O2 (stereo unspecified) — lower, -8.43%
- CC(C)NC(=O)C1CCC2(CCN(Cc3cnn(C)c3)CC2)C1 (stereo unspecified) — higher, 2.77%
- Cc1nc(COCc2nc3c(o2)CN(C(=O)c2ccc[nH]2)C3)cs1 — higher, 0.657%
- COCC(=O)N1CCOCC2(CCN(Cc3cccs3)C2)C1 (stereo unspecified) — lower, -6.16%
- CN(C)C(=O)N1CC2(CCN(CC3CC3)CC2)c2cc(F)ccc21 — higher, -1.54%
- CNC(=O)CN1CC[C@H]2CN(C(=O)c3ccc(C)nc3)C[C@H]2C1 — higher, 1.61%
- Cc1nc(CN2CCO[C@H]3[C@@H](Oc4ccccn4)CC[C@@H]32)cs1 — higher, 2.4%
- Cc1nc(CN2C[C@@H]3CN(C(=O)c4cnccn4)C[C@@H]3C2)cs1 — lower, -8.97%
- O=C(Nc1ccccc1)N1C[C@@H]2C[C@H](C(=O)N3CCCC3)[C@H](C1)O2 — lower, -3.29%
- CCCNc1c(NC(=O)NCCCOC)c(=O)oc2ccccc12 — lower, -4.52%
